According to ChEMBL document CHEMBL1127600, “Mercaptoacyl amino acid inhibitors of atriopeptidase. 1. Structure-activity relationship studies of methionine and S-alkylcysteine derivatives” (J Med Chem, 1994):

How the values were obtained:
[1] = target: T1, Angiotensin-converting enzyme (Oryctolagus cuniculus, UniProt P12822); experiment: Tested in vitro for its inhibitory activity against angiotensin converting enzyme
T1 sequence (P12822 whole entry): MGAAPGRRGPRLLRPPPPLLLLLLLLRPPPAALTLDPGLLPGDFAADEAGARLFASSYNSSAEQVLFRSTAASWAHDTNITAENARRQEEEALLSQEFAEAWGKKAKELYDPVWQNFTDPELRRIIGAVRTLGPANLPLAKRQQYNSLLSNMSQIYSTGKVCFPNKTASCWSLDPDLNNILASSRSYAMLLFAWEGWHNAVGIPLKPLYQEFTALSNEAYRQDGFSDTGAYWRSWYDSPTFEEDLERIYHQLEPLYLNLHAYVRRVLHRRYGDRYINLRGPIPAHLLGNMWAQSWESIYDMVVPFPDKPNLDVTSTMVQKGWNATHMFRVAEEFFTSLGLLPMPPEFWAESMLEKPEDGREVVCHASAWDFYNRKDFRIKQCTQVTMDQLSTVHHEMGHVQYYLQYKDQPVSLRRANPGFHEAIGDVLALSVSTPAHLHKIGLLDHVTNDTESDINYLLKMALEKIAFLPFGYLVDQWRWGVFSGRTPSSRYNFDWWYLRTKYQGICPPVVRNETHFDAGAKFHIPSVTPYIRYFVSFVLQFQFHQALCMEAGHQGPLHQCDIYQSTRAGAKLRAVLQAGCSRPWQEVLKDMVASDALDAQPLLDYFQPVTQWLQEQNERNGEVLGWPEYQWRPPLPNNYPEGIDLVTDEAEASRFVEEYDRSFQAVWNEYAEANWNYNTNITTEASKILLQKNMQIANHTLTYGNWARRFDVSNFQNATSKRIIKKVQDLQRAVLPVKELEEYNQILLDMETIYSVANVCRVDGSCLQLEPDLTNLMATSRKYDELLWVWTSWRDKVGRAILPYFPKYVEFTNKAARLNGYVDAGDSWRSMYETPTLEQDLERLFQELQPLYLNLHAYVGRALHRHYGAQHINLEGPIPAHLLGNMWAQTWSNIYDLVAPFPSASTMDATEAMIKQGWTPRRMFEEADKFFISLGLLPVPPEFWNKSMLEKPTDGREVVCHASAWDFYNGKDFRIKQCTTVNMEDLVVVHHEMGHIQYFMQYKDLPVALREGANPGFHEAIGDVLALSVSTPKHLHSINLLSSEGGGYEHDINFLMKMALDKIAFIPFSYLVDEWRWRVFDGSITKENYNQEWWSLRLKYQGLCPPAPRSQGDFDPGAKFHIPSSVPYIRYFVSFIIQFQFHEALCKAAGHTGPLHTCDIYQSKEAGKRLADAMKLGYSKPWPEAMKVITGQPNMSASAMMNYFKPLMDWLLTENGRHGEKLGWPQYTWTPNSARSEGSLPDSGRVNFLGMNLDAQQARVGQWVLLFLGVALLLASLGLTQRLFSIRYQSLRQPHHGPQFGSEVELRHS

Neprilysin [2] = target: T2, Neprilysin (Oryctolagus cuniculus, UniProt P08049); experiment: In vitro inhibitory activity against neutral endopeptidase (NEP)
T2 sequence (P08049 whole entry): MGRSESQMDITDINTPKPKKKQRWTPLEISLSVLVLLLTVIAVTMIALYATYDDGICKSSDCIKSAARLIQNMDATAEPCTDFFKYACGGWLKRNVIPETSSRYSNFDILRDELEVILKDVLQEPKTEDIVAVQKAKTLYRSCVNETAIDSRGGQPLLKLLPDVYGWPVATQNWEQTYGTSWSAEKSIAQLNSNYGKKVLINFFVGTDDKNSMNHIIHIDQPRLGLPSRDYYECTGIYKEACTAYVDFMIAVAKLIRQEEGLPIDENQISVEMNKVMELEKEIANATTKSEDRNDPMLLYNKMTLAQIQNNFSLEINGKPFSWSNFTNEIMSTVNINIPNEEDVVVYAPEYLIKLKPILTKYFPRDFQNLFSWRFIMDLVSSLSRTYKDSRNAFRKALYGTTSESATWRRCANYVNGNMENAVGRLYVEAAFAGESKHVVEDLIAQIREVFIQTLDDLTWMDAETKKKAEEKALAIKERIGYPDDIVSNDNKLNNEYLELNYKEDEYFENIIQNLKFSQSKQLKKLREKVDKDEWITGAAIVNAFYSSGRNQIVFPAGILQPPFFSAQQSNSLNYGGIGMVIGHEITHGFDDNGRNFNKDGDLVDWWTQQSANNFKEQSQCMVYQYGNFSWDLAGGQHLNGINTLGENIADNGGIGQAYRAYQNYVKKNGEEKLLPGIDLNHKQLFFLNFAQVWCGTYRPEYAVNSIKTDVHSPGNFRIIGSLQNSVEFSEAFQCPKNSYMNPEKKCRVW
In short: (§1)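 Purified rabbit kidney NEP (EC 24.11) was the enzyme source, with [³H]Leu-enkephalin as the substrate.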

Rattus norvegicus [3] = experiment: Tested for in vivo Antihypertensive activity in DOCA rat by giving peroral dose of 30 mg/kg; type: functional; details: route oral
In short: (§2)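 Male Sprague-Dawley rats (100–150 g) had DOCA-Na hypertension induced and were used 17–21 days later if mean BP was >150 mmHg. Rats were not fasted. Mean BP was recorded after 90-min equilibration. Dosing was sc in TRIS buffer (2 mL/kg) or po in 0.4% aqueous methylcellulose (4 mL/kg). The maximum BP fall over 4 h versus vehicle controls was taken, averaged over four or more animals.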

Rattus norvegicus [4] = experiment: Tested for in vivo Antihypertensive activity in DOCA rat by giving subcutaneous dose of 30 mg/kg; type: functional; in short: as §2
Rattus norvegicus [5] = experiment: In vivo potentiation of ANF induced hypotension in rat, following subcutaneous dose of 30 mg/kg; type: functional
In short: (§3)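 Conscious male SHR (270–300 g) had caudal artery and jugular vein cannulae placed under ether. After at least 90 min of stabilization, ANF 103-125 or 99-126 was given as an iv bolus at a submaximal dose. 60–90 min later, drug or vehicle (0.2% aqueous methylcellulose with 20% Tris-HCl) was given sc. ANF was repeated 15 min after dosing, and the response was compared with vehicle controls. Values are means of four or more animals.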

Neprilysin [6] = target: T2, Neprilysin; experiment: Ttested for its inhibitory activity against neutral endopeptidase (NEP); in short: as §1
Rattus norvegicus [7] = experiment: Tested for in vivo Antihypertensive activity in DOCA rat by giving subcutaneous dose of 3 mg/kg; type: functional; in short: as §2
Rattus norvegicus [8] = experiment: Tested for in vivo Antihypertensive activity in DOCA rat by giving peroral dose of 1 mg/Kg; type: functional; in short: as §2
Rattus norvegicus [9] = experiment: In vivo potentiation of ANF Induced Hypotension in rat was determined by giving peroral dose of 10 mg/kg; type: functional; details: route oral
Rattus norvegicus [10] = experiment: In vivo potentiation of ANF Induced Hypotension in rat was determined by giving peroral dose of 3 mg/kg; type: functional; details: route oral
Rattus norvegicus [11] = experiment: Tested for in vivo Antihypertensive activity in DOCA rat by giving peroral dose of 10 mg/kg; type: functional; details: route oral; in short: as §2
Rattus norvegicus [12] = experiment: Tested for in vivo Antihypertensive activity in DOCA rat by giving subcutaneous dose of 1 mg/kg; type: functional; in short: as §2
Rattus norvegicus [13] = experiment: In vivo potentiation of ANF Induced Hypotension in rat was determined by giving subcutaneous dose of 10 mg/kg; type: functional; in short: as §3
Rattus norvegicus [14] = experiment: Tested for in vivo Antihypertensive activity in DOCA rat by giving peroral dose of 3 mg/kg; type: functional; details: route oral
In short: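 Male Sprague-Dawley rats (100–150 g at preparation) made DOCA-Na hypertensive, used 17–21 days after induction if mean BP >150 mmHg, nonfasted. Drug given orally as solution or suspension in 0.4% aqueous methylcellulose (4 mL/kg). Mean BP recorded after 90-min equilibration. Value is maximum BP fall over 4 h versus vehicle-treated controls, averaged over four or more animals.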

Rattus norvegicus [15] = experiment: In vivo potentiation of ANF Induced Hypotension in rat was determined by giving subcutaneous dose of 90 mg/kg ANF; type: functional
Rattus norvegicus [16] = experiment: Tested for in vivo Antihypertensive activity in DOCA rat by giving subcutaneous dose of 10 mg/kg; type: functional; in short: as §2
Rattus norvegicus [17] = experiment: Tested for in vivo Antihypertensive activity in DOCA rat by giving peroral dose of 3 mg/Kg; type: functional; in short: as §2
Rattus norvegicus [18] = experiment: Tested for in vivo Antihypertensive activity in DOCA rat by giving peroral dose of 1 mg/kg; type: functional; details: route oral; in short: as §2
Rattus norvegicus [19] = experiment: Ttested for in vivo Antihypertensive activity in DOCA rat by giving subcutaneous dose of 0.1 mg/kg; type: functional; in short: as §2

| SMILES | IC50 [1] [nM] | IC50 (Neprilysin [2]) [nM] | Delta blood pressure (Rattus norvegicus [4]) [mmHg] | Delta blood pressure (Rattus norvegicus [5]) [mmHg] | also measured |
| --- | --- | --- | --- | --- | --- |
| COc1ccc(CSC[C@@H](NC(=O)[C@H](CS)Cc2ccccc2)C(=O)O)cc1 | – | – | – | 23 | Delta blood pressure (Rattus norvegicus [3]): 0 mmHg; IC50 (Neprilysin [6]): 17 nM |
| CSCC[C@@H](NC(=O)[C@H](CSC(=O)c1ccccc1)Cc1ccccc1)C(N)=O | – | – | 0 | – | Delta blood pressure (Rattus norvegicus [9]): 52 mmHg; Delta blood pressure (Rattus norvegicus [10]): 19 mmHg |
| Cc1ccc(CSC[C@@H](NC(=O)[C@H](CS)Cc2ccccc2)C(N)=O)cc1 | – | > 300 | – | 17 | Delta blood pressure (Rattus norvegicus [11]): 46 mmHg; Delta blood pressure (Rattus norvegicus [7]): 17 mmHg |
| CC(=O)SC[C@H](Cc1ccccc1)C(=O)N[C@H](CSCc1ccc(C)cc1)C(=O)O | – | – | – | – | Delta blood pressure (Rattus norvegicus [9]): 20 mmHg |
| C[C@H](CS)C(=O)N[C@H](CSCc1ccccc1)C(=O)O | 58 | 46 | 0 | 19 | – |
| Cc1ccc(CSC[C@@H](NC(=O)[C@@H](CS)Cc2cccc3ccccc23)C(=O)O)cc1 | > 1000 | 2 | – | 0 | Delta blood pressure (Rattus norvegicus [11]): 8 mmHg; Delta blood pressure (Rattus norvegicus [3]): 33 mmHg; Delta blood pressure (Rattus norvegicus [12]): 47 mmHg; Delta blood pressure (Rattus norvegicus [7]): 26 mmHg |
| CC(=O)SC[C@@H](Cc1ccccc1)C(=O)N[C@H](CSCc1ccc(C)cc1)C(=O)O | – | – | 48 | – | Delta blood pressure (Rattus norvegicus [13]): 42 mmHg |
| Cc1ccc(CSC[C@@H](NC(=O)[C@@H](CS)Cc2ccccc2)C(=O)O)cc1C | – | – | – | 23 | IC50 (Neprilysin [6]): 370 nM |
| CC(=O)SC[C@H](Cc1ccccc1)C(=O)N[C@H](CSCc1ccc(C)cc1)C(N)=O | – | – | – | – | Delta blood pressure (Rattus norvegicus [11]): 0 mmHg; Delta blood pressure (Rattus norvegicus [13]): 0 mmHg |
| O=C(N[C@H](CSCc1ccccc1)C(=O)O)[C@H](CS)Cc1ccccc1 | > 1000 | 32 | 55 | – | Delta blood pressure (Rattus norvegicus [15]): 45 mmHg; Delta blood pressure (Rattus norvegicus [16]): 21 mmHg |
| CSCC[C@@H](NC(=O)[C@@H](CSC(C)=O)Cc1ccccc1)C(N)=O | – | – | – | 23 | Delta blood pressure (Rattus norvegicus [17]): 39 mmHg |
| O=C(N[C@H](CSCc1ccccc1)C(=O)O)[C@@H](CS)Cc1ccccc1 | 24 | 9 | 30 | – | Delta blood pressure (Rattus norvegicus [5]; 30 mg/kg): 35 mmHg; Delta blood pressure (Rattus norvegicus [16]): 17 mmHg |
| CSCC[C@@H](NC(=O)C(CSC(C)=O)Cc1ccccc1)C(=O)N1CCCCC1 (stereo partly specified) | – | – | – | 38 | Delta blood pressure (Rattus norvegicus [7]): 3 mmHg; Delta blood pressure (Rattus norvegicus [16]): 32 mmHg |

Now from value to compound, other results behind:

| IC50 [1] [nM] | IC50 (Neprilysin [2]) [nM] | SMILES | Delta blood pressure (Rattus norvegicus [4]) [mmHg] | Delta blood pressure (Rattus norvegicus [5]) [mmHg] | also measured |
| --- | --- | --- | --- | --- | --- |
| 1200 | 20 | Cc1ccc(CSC[C@@H](NC(=O)[C@H](CS)Cc2ccccc2)C(=O)O)cc1 | 33 | 48 | Delta blood pressure (Rattus norvegicus [3]): 28 mmHg |
| 100 | 7 | CSCC[C@@H](NC(=O)[C@@H](CS)Cc1ccccc1C)C(=O)O | – | – | Delta blood pressure (Rattus norvegicus [7]): 43 mmHg; Delta blood pressure (Rattus norvegicus [8]): 24 mmHg |
| 120 | 4 | CSCC[C@@H](NC(=O)C(CS)Cc1ccccc1)C(=O)O (stereo partly specified) | 42 | 25 | Delta blood pressure (Rattus norvegicus [3]): 18 mmHg |
| > 1000 | > 300 | CSCC[C@@H](NC(=O)[C@H](CS)CCc1ccccc1)C(=O)O | – | – | Delta blood pressure (Rattus norvegicus [14]): 6 mmHg |
| 19 | 11 | Cc1ccc(CSC[C@@H](NC(=O)[C@@H](CS)Cc2ccccc2)C(=O)O)cc1 | 17 | 48 | – |
| 250 | > 300 | CCOC(=O)[C@@H](CCSC)NC(=O)[C@@H](CSC(C)=O)Cc1ccccc1C | – | 36 | Delta blood pressure (Rattus norvegicus [11]): 70 mmHg; Delta blood pressure (Rattus norvegicus [18]): 27 mmHg; Delta blood pressure (Rattus norvegicus [17]): 48 mmHg |
| 28 | 2.4 | CCSC[C@@H](NC(=O)[C@@H](CS)Cc1ccccc1)C(=O)O | – | 19 | Delta blood pressure (Rattus norvegicus [11]): 61 mmHg; Delta blood pressure (Rattus norvegicus [12]): 22 mmHg; Delta blood pressure (Rattus norvegicus [19]): 21 mmHg |
